Values after ≈ are worked out from the molar mass of the structure shown.
How the values were obtained:
[1] = target: Signal peptidase I (Escherichia coli K-12) (UniProt P00803); assay: Inhibition of Escherichia coli type 1 signal peptidase lepB assessed as residual activity at 2.5 uM preincubated for 10 mins followed by Dabcyl-VGGTATAYGAFSRPGLE-(EDANS)-OH substrate addition measured after 2 hrs by FRET based assay (reference value: 100%)
Outline: (§1)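 EcLepB (about 50 nM estimated) preincubated 10 min with compound. Reaction started with Dabcyl/EDANS FRET peptide at 8 µM final (Km 20 µM). Fluorescence followed continuously at 535 nm, 22 °C, for 2 h. Cleavage rates plotted against inhibitor concentration; IC50 from non-linear regression of sigmoidal dose-response curves.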

Klebsiella pneumoniae = assay: Antibacterial activity against Klebsiella pneumoniae ATCC 13883 after 16 to 20 hrs by broth microdilution method; format: functional
Outline: (§2)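 Broth microdilution in cation-adjusted Mueller-Hinton II per EUCAST/CLSI; two-fold compound series 64 down to 0.25 µg/mL final. Inoculum from fresh colonies (non-selective agar, 18-24 h, 35 ± 2 °C), adjusted to 0.5 McFarland, diluted to about 5 × 10^5 CFU/mL final. Static incubation 16-20 h at 35 ± 2 °C; MIC read visually as complete growth inhibition against medium-only wells.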

[2] = target: Signal peptidase I (Escherichia coli K-12) (UniProt P00803); assay: Inhibition of Escherichia coli type 1 signal peptidase lepB assessed as residual activity at 0.1563 uM preincubated for 10 mins followed by Dabcyl-VGGTATAYGAFSRPGLE-(EDANS)-OH substrate addition measured after 2 hrs by FRET based assay (reference value: 100%); outline: as §1
[3] = target: Signal peptidase I (Escherichia coli K-12) (UniProt P00803); assay: Inhibition of Escherichia coli type 1 signal peptidase lepB assessed as residual activity at 0.0391 uM preincubated for 10 mins followed by Dabcyl-VGGTATAYGAFSRPGLE-(EDANS)-OH substrate addition measured after 2 hrs by FRET based assay (reference value: 100%); outline: as §1
Escherichia coli [4] = assay: Antibacterial activity against Escherichia coli ATCC 25922 after 16 to 20 hrs by broth microdilution method; format: functional; outline: as §2
[5] = target: Signal peptidase I (Escherichia coli K-12) (UniProt P00803); assay: Inhibition of Escherichia coli type 1 signal peptidase lepB assessed as residual activity at 0.0006 uM preincubated for 10 mins followed by Dabcyl-VGGTATAYGAFSRPGLE-(EDANS)-OH substrate addition measured after 2 hrs by FRET based assay (reference value: 100%); outline: as §1
Signal peptidase I = Signal peptidase I (Escherichia coli K-12, UniProt P00803); assay: Inhibition of Escherichia coli type 1 signal peptidase lepB preincubated for 10 mins followed by Dabcyl-VGGTATAYGAFSRPGLE-(EDANS)-OH substrate addition measured after 2 hrs by FRET based assay; outline: as §1
[6] = target: Signal peptidase I (Escherichia coli K-12) (UniProt P00803); assay: Inhibition of Escherichia coli type 1 signal peptidase lepB assessed as residual activity at 10 uM preincubated for 10 mins followed by Dabcyl-VGGTATAYGAFSRPGLE-(EDANS)-OH substrate addition measured after 2 hrs by FRET based assay (reference value: 100%); outline: as §1
[7] = Hemolytic activity in human RBC at 100 uM after 45 mins by spectrophotometric method relative to control; format: ADME, cell-based, Erythrocyte; conditions: red blood cells (erythrocytes), read-out: Activity
Outline: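 Heparinized human blood; red cells washed three times in Tyrode buffer pH 7.4. Compound at 100 µM final with 1% DMSO and 50% RBC, shaken (250 rpm) 45 min at 37 °C. Cells pelleted (1000 × g, 10 min); supernatant haemoglobin at 540 nm. Percent lysis relative to buffer-only and 2% Triton X-100 controls.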

Pseudomonas aeruginosa [8] = assay: Antibacterial activity against efflux defective Pseudomonas aeruginosa PAO750 after 16 to 20 hrs by broth microdilution method; format: functional; outline: as §2
Escherichia coli [9] = assay: Antibacterial activity against tolC deficient Escherichia coli CH3130 after 16 to 20 hrs by broth microdilution method; format: functional; outline: as §2
[10] = target: Signal peptidase I (Escherichia coli K-12) (UniProt P00803); assay: Inhibition of Escherichia coli type 1 signal peptidase lepB assessed as residual activity at 0.0098 uM preincubated for 10 mins followed by Dabcyl-VGGTATAYGAFSRPGLE-(EDANS)-OH substrate addition measured after 2 hrs by FRET based assay (reference value: 100%); outline: as §1
[11] = target: Signal peptidase I (Escherichia coli K-12) (UniProt P00803); assay: Inhibition of Escherichia coli type 1 signal peptidase lepB assessed as residual activity at 0.0012 uM preincubated for 10 mins followed by Dabcyl-VGGTATAYGAFSRPGLE-(EDANS)-OH substrate addition measured after 2 hrs by FRET based assay (reference value: 100%); outline: as §1
[12] = target: Signal peptidase I (Escherichia coli K-12) (UniProt P00803); assay: Inhibition of Escherichia coli type 1 signal peptidase lepB assessed as residual activity at 0.0049 uM preincubated for 10 mins followed by Dabcyl-VGGTATAYGAFSRPGLE-(EDANS)-OH substrate addition measured after 2 hrs by FRET based assay (reference value: 100%); outline: as §1
Pseudomonas aeruginosa [13] = assay: Antibacterial activity against Pseudomonas aeruginosa PAO1 after 16 to 20 hrs by broth microdilution method; format: functional; outline: as §2
[14] = target: Signal peptidase I (Escherichia coli K-12) (UniProt P00803); assay: Inhibition of Escherichia coli type 1 signal peptidase lepB assessed as residual activity at 0.3125 uM preincubated for 10 mins followed by Dabcyl-VGGTATAYGAFSRPGLE-(EDANS)-OH substrate addition measured after 2 hrs by FRET based assay (reference value: 100%); outline: as §1
Escherichia coli [15] = assay: Antibacterial activity against Escherichia coli D22 CGSG 5163 harboring Ips mutant after 16 to 20 hrs by broth microdilution method; format: functional
Outline: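 Broth microdilution in cation-adjusted Mueller-Hinton II broth, following EUCAST and CLSI guidelines. Two-fold series at final concentrations 64 down to 0.25 µg/mL, with medium-only and growth controls. Inoculum from fresh colonies (18-24 h, 35 °C ± 2 °C) adjusted to 0.5 McFarland, final ≈5 × 10^5 CFU/mL. Plates incubated unshaken 16-20 h at 35 °C ± 2 °C. MIC read visually as complete inhibition of growth.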

Acinetobacter baumannii = assay: Antibacterial activity against Acinetobacter baumannii ATCC 19606 after 16 to 20 hrs by broth microdilution method; format: functional; conditions: ATCC 19606 = CIP 70.34 = JCM 6841; outline: as §2
Staphylococcus aureus = assay: Antibacterial activity against Staphylococcus aureus ATCC 29213 after 16 to 20 hrs by broth microdilution method; format: functional; outline: as §2
[16] = target: Signal peptidase I (Escherichia coli K-12) (UniProt P00803); assay: Inhibition of Escherichia coli type 1 signal peptidase lepB assessed as residual activity at 0.625 uM preincubated for 10 mins followed by Dabcyl-VGGTATAYGAFSRPGLE-(EDANS)-OH substrate addition measured after 2 hrs by FRET based assay (reference value: 100%); outline: as §1
[17] = target: Signal peptidase I (Escherichia coli K-12) (UniProt P00803); assay: Inhibition of Escherichia coli type 1 signal peptidase lepB assessed as residual activity at 0.0024 uM preincubated for 10 mins followed by Dabcyl-VGGTATAYGAFSRPGLE-(EDANS)-OH substrate addition measured after 2 hrs by FRET based assay (reference value: 100%); outline: as §1
HepG2 = assay: Cytotoxicity against human HepG2 cells after 72 hrs by FMSA; format: cell-based; conditions: HepG2, 72 h
Outline: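 HepG2 (ATCC) grown in EMEM with 10% FBS, pen/strep, 2 mM L-glutamine, used up to 20 passages. Seeded at 1000 cells/well, cultured overnight, then dosed acoustically from DMSO stocks. Eight two-fold dilutions in duplicate from top 64 or 32 µM; 72 h at 37 °C, 5% CO2. Fluorescein diacetate hydrolysis read at ex 485/em 530 nm; IC50 by non-linear regression.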

[18] = target: Signal peptidase I (Escherichia coli K-12) (UniProt P00803); assay: Inhibition of Escherichia coli type 1 signal peptidase lepB assessed as residual activity at 1.25 uM preincubated for 10 mins followed by Dabcyl-VGGTATAYGAFSRPGLE-(EDANS)-OH substrate addition measured after 2 hrs by FRET based assay (reference value: 100%); outline: as §1
[19] = target: Signal peptidase I (Escherichia coli K-12) (UniProt P00803); assay: Inhibition of Escherichia coli type 1 signal peptidase lepB assessed as residual activity at 5 uM preincubated for 10 mins followed by Dabcyl-VGGTATAYGAFSRPGLE-(EDANS)-OH substrate addition measured after 2 hrs by FRET based assay (reference value: 100%); outline: as §1
[20] = target: Signal peptidase I (Escherichia coli K-12) (UniProt P00803); assay: Inhibition of Escherichia coli type 1 signal peptidase lepB assessed as residual activity at 0.0195 uM preincubated for 10 mins followed by Dabcyl-VGGTATAYGAFSRPGLE-(EDANS)-OH substrate addition measured after 2 hrs by FRET based assay (reference value: 100%); outline: as §1
[21] = target: Signal peptidase I (Escherichia coli K-12) (UniProt P00803); assay: Inhibition of Escherichia coli type 1 signal peptidase lepB assessed as residual activity at 0.0781 uM preincubated for 10 mins followed by Dabcyl-VGGTATAYGAFSRPGLE-(EDANS)-OH substrate addition measured after 2 hrs by FRET based assay (reference value: 100%); outline: as §1

Sequence of Signal peptidase I (Escherichia coli K-12) (P00803 whole entry): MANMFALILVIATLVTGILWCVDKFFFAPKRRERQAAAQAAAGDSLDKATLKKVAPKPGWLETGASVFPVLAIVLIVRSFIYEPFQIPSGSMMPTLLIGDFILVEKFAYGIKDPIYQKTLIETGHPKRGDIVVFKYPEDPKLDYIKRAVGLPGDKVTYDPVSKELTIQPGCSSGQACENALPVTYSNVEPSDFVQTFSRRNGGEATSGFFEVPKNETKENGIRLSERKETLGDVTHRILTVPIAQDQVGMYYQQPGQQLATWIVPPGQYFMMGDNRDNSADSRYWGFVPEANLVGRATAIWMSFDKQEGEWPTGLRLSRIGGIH
Sequence of Signal peptidase I (P00803 whole entry): as above

Structure (SMILES)	Activity [1] [%]	MIC (Klebsiella pneumoniae) [µg/mL]	Activity [2] [%]	Activity [3] [%]	MIC (Escherichia coli [4]) [µg/mL]	IC50 (Signal peptidase I) [µM]	Activity [6] [%]	hemolysis at 0.75 h, 100 µM [7] [%]	MIC (Pseudomonas aeruginosa [8]) [µg/mL]	MIC (Escherichia coli [9]) [µg/mL]	Activity [10] [%]	Activity [11] [%]	Activity [12] [%]	MIC (Pseudomonas aeruginosa [13]) [µg/mL]	Activity [14] [%]	MIC (Escherichia coli [15]) [µg/mL]	MIC (Acinetobacter baumannii) [µg/mL]	MIC (Staphylococcus aureus) [µg/mL]	Activity [16] [%]	Activity [17] [%]	also measured
CCCCCCc1ccc(-c2ccc(C(=O)N[C@@H](CCCN)C(=O)N[C@H](C(=O)N[C@@H](C)C(=O)N[C@H]3Cc4cn(nn4)CCO[C@@H]4C[C@@H]5OB(O[C@@H]5C4)[C@H](C)NC3=O)[C@@H](C)O)cc2)cc1	27.1	8 (≈ 9.03 µM)	57.6	77.8	16 (≈ 18.1 µM)	0.175	-2.5	10.6	32 (≈ 36.1 µM)	4 (≈ 4.52 µM)	94.3	90.7	91	64 (≈ 72.2 µM)	39.1	4 (≈ 4.52 µM)	8 (≈ 9.03 µM)	2 (≈ 2.26 µM)	27.1	90.6	Activity [5]: 95.3%; IC50 (HepG2): 8 µM; Activity [18]: 42.2%; Activity [19]: 4%; Activity [20]: 84.3%; Activity [21]: 65.2%
CCCCCCc1ccc(-c2c[nH]c3ccc(C(=O)N[C@@H](CCCN)C(=O)N[C@H](C(=O)N[C@@H](C)C(=O)N[C@H]4Cc5cn(nn5)CCO[C@@H]5C[C@@H]6OB(O[C@@H]6C5)[C@H](C)NC4=O)[C@@H](C)O)cc23)cc1	2.9	64 (≈ 69.2 µM)	58.5	94.2	32 (≈ 34.6 µM)	0.225	-19.8	2.8	64 (≈ 69.2 µM)	32 (≈ 34.6 µM)	98.5	106	99.5	64 (≈ 69.2 µM)	42.8	16 (≈ 17.3 µM)	64 (≈ 69.2 µM)	16 (≈ 17.3 µM)	20.4	108	IC50 (HepG2): 23.7 µM; Activity [18]: 8.1%; Activity [19]: -6.8%; Activity [20]: 101%; Activity [21]: 78.1%

Source: ChEMBL document CHEMBL4270642, “Boronic ester-linked macrocyclic lipopeptides as serine protease inhibitors targeting Escherichia coli type I signal peptidase” (Eur J Med Chem, 2018)
